# MT stabilize HCS = microtubule stabilizers in HeLa cells, primary screen, imaging, high-content imaging; % tubulin-high responders, % at 10 µM; 0.83% of 200,000 active; HeLa tubulin immunostaining HCS, 24 h; share of cells brighter than vehicle mean+2SD;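 active means plate Z-score above 3 for both tubulin-high and condensed-nucleus cell shares, with cell loss under 80%, at 10 µM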;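 further: anti alpha tubulin signal scored within the nucleus-defined area of each cell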
# BaF3 tox = parental Ba/F3 cell viability inhibition, counter-screen for JAK2V617F inhibitor project, murine pro-B, CellTiter-Glo luminescence. CellTiter-Glo ATP luminescence. inhibition, % at 5.6 µM. 1.1% of 220,000 active. AID 1486, 2009;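 active means inhibition above a per-campaign cutoff, the mean inhibition of all tested compounds plus 3 SD, cut at about 27% in these data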;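 further: 0% = DMSO wells and 100% = JAK Inhibitor I control wells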
# bCat nuc transl = modulators of beta-catenin nuclear translocation, primary screen, imaging, HeLa cells, immunofluorescence, high-content. nuclear translocation activity, % at 5 µM. 0.3% of 190,000 active. AID 1665, 2009;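 active means nuclear translocation activity above 50% at 5 µM, with a well cell count of 50 or more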;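 further: per-cell ratio of nuclear to cytoplasmic median beta-catenin stain intensity; plate controls were DMSO negative control for no effect and GSK-3 inhibitor IX positive control for full effect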
#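 test system = HeLa cells, endogenous beta-catenin | dosing = single 5 µM dose plus 0.02–20 µM confirmation series | times = compound treatment 24 h, 37°C, 5% CO2 | technique = beta-catenin immunofluorescence imaging with DAPI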
# Ba/F3 V617F tox = reduced viability of JAK2V617F-dependent Ba/F3 cells, primary screen, JAK2V617F inhibitor project, cell-based, Ba/F3 EpoR-JAK2V617F, luminescence | AID 1446, 2008 | ATP luminescence | 1.1% of 220,000 active | inhibition, % at 5.6 µM;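 active means inhibition above the campaign mean plus 3 SD over all tested compounds, cut at about 24% in these data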;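 further: cytokine-independent growth of Ba/F3 cells driven by EpoR plus mutant JAK2; 0% = DMSO-treated cells and 100% = JAK inhibitor I control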
# APP transl inh = inhibitors of APP translation via 5'UTR reporter, primary screen, APP 5'UTR luciferase, SH-SY5Y cells | SH-SY5Y APP 5'UTR-luciferase reporter, luminescence | inhibition, % at 2 µM | 0.82% of 190,000 active | AID 1285, 2008;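 active means inhibition above a set limit, derived from the sample mean plus 3 SD, cut at about 45% in these data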
# L major viab = Leishmania major promastigote growth inhibition, primary screen | AID 1063, 2008 | 9% of 200,000 active | Leishmania major promastigotes, resazurin fluorescence viability | inhibition, % at 10 µM; in the data active means inhibition above about 50%;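 further: promastigotes grown with compound for 44 hours at 28 °C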
# * marks the source's active call; other numbers are inactive results; · = no result shown. Rows were chosen to be rich in hits. Some 9.6% of all compounds tested hit in one or more screens of this group.
SMILES,MT stabilize HCS,BaF3 tox,bCat nuc transl,Ba/F3 V617F tox,APP transl inh,L major viab
Cc1ccc(C(=O)Nc2ccc3cn[nH]c3c2)cc1S(=O)(=O)N1CCCCC1,2.0,4.9,-3.7,0.4,-45.7,50.3*
O=C(N/N=C/c1ccc(O)c(O)c1)c1ccc(CSc2cccc3cccnc23)cc1,3.9,26.9*,-0.9,61.8*,6.4,-4.8
N#C/C(=C\c1cc(Cl)ccc1O)C(=O)NC1CCCCC1,3.3,5.4,1.4,-3.0,-5.3,8.9
Oc1ccc2cc(Br)ccc2c1CN1CCCC1,5.7,1.4,1.8,-4.4,-10.8,0.2
Cc1nn(C)cc1CN1CCCC(C(=O)c2ccc(-c3ccccc3)cc2)C1 (stereo not drawn),4.4,5.3,0.7,-1.0,10.0,89.8*
Cc1nn(-c2ccccc2)c2[nH]c(=O)c(CNc3ccc(N4CCOCC4)cc3)cc12,52.3*,7.9,0.6,-0.2,-6.5,-6.4
CCN1CCN(C(c2nnnn2Cc2ccc3c(c2)OCO3)C(C)C)CC1 (stereo not drawn),3.7,4.2,-2.9,-1.3,1.5,4.2
CSc1ccc(CNc2ccc(C)c(C)c2)cc1,1.5,2.3,-0.3,-3.0,-48.8,-5.9
COc1ccc(-n2c(N)c(C(=O)NCc3ccco3)c3nc4ccccc4nc32)cc1,8.1,9.0,-2.3,3.4,2.1,5.3
COc1cc(OC)cc(C(=O)N(CCCN2C(=O)c3cccc4cccc(c34)C2=O)c2cccc(OC)c2)c1,3.6,0.1,1.5,-4.3,-12.1,44.0
COc1ccc(Oc2nc(-c3ccccn3)ncc2OC)cc1,2.2,8.5,-4.0,5.0,7.2,16.5
C[C@@H](C(=O)OCC(=O)NCCc1ccc(S(N)(=O)=O)cc1)N1C(=O)C2CCCCC2C1=O (stereo partly drawn),3.9,3.7,-4.0,-1.0,-27.9,-6.2
COc1cc(-c2nnc(CSc3nnc(N)s3)o2)cc(OC)c1OC,2.7,8.9,-1.9,2.7,-8.4,0.3
N/C(=N\OC(=O)/C=C/c1ccccc1Cl)c1ccccn1,1.4,12.8,0.7,4.4,-123.5,2.2
CCOc1ccc2sc(NS(=O)(=O)c3ccc(OC)c(OC)c3)nc2c1,2.1,0.9,-1.6,-1.1,6.6,-11.4
Cc1[nH]c2ccccc2c1/C=N/NC(=O)CCC(=O)NCc1ccccc1,3.0,5.5,0.4,-3.4,14.1,-3.7
CC(=O)Nc1cc(OC(C)=O)c2nonc2c1OC(C)=O,35.1,103.2*,2.9,101.3*,16.6,100.6*
CCOc1ccccc1NC(=O)Cn1nnc(C(=O)NCc2ccco2)c1N,24.7*,85.6*,·,87.0*,96.0*,-7.0
O=C(Nc1nc2ccc(S(=O)(=O)N3CCCC3)cc2s1)c1ccccn1,8.5,3.9,1.3,0.4,5.9,98.7*
CCN(CC)CCOC(=O)c1ccc(NC(=O)/C=C/c2cccs2)cc1,3.5,5.5,·,0.4,17.2,69.0*
CC(NC(=O)C1CC12CCC2)c1ccccc1 (stereo not drawn),3.2,3.1,0.6,-1.6,-15.1,-3.6
CCOc1cc(N2CCOCC2)c(OCC)cc1NC(=O)CCS(=O)(=O)c1ccc(Cl)cc1,2.8,1.1,-4.3,-2.0,2.0,-8.1
CCN1/C(=C/c2ccc3cc(C)ccc3[n+]2CC)Sc2ccccc21,68.5*,106.4*,0.5,102.0*,80.6*,100.5*
CCC(C)NC(=O)c1cc2cc3ccc(OC)cc3nc2s1 (stereo not drawn),1.1,2.6,·,-1.1,-214.1,11.0
C=C(C)CNC(=S)Nc1cccc(S(=O)(=O)NC2=NCCC2)c1,2.2,10.5,-2.3,1.1,4.0,-1.3
SMILES,MT stabilize HCS,BaF3 tox,bCat nuc transl,Ba/F3 V617F tox,APP transl inh,L major viab
CCCCNC(=S)N(Cc1c(C)noc1C)c1ccccc1,4.6,2.1,1.3,0.5,12.3,-4.0
C/C(=N\N=C1/NC(=O)C(C)S1)c1ccco1 (stereo not drawn),3.2,10.6,-0.2,3.8,9.3,-5.9
CCCC[n+]1ccn(-c2nc3ccccc3nc2[N-]S(=O)(=O)c2cccs2)c1,·,85.8*,-1.2,98.2*,·,·
CCCc1nn(-c2cc(Cl)ccc2OC)c2c1C(=O)CC(C)(C)C2,11.7*,2.8,·,-2.3,-3.1,10.7
Cc1ccc(C(=O)N2C(CC(=O)Nc3ccc(Cl)cc3)C(=O)NC3CCCCC32)cc1 (stereo not drawn),19.8*,9.2,-0.2,2.0,-8.4,-4.8
O=c1c2c(nc3c(-c4cccc5ccccc45)c[nH]n13)CCC2,2.4,6.0,·,2.3,9.1,-4.6
Cc1ccccc1NC(=O)CSc1nc2cc3c(cc2cc1C)CCC3,35.7*,5.1,·,-1.2,-0.8,6.3
CC(C)CNC(=S)NC1CC2CCC(C1)N2Cc1ccccc1 (stereo not drawn),1.8,7.8,-0.4,1.0,3.9,87.6*
O=C(CSc1nnc(-c2cccs2)n1-c1ccccc1)NCc1ccc2c(c1)OCO2,3.9,0.3,-0.6,-1.9,-11.3,57.5*
CC(C)C12CN3CC(C(C)C)(CN(C1)C3(C)C)C2=O,2.8,4.1,0.6,-1.7,-8.8,-3.6
N#Cc1cc2c(nc1Cl)CCCC2,5.1,-0.2,2.2,-6.9,-12.5,73.5*
COCC(C)NC(=O)CSc1nnc(-c2cccc(S(=O)(=O)N3CCCCC3)c2)o1 (stereo not drawn),3.9,7.2,-4.7,1.3,-20.8,-5.8
Cc1ccc2nc(C(=O)N3CCc4c([nH]c5ccccc45)C3c3ccccn3)cn2c1 (stereo not drawn),2.9,1.5,0.5,-2.2,-3.8,68.2*
CCCCSC(=S)NC1CCS(=O)(=O)C1 (stereo not drawn),2.0,2.8,-3.4,-2.3,-5.1,95.2*
c1ccc(C[n+]2cccc(-c3ccccc3)c2)cc1,4.5,63.6*,-3.5,65.2*,16.1,-8.5
O=C(CSc1ccc2ccccc2c1)Nc1ccncc1,2.6,4.9,-0.7,1.4,-0.1,12.1
COc1cc(CNn2cn[nH]c2=S)cc(Cl)c1OCc1ccccc1,0.6,9.0,·,0.2,0.0,-4.2
Cc1nc2ccccc2c(=O)n1NC(=O)c1c(O)c2ccccc2n(C)c1=O,·,·,-2.7,·,·,·
C/C(CCC(C)C)=N\Nc1cc(C)c2ccccc2n1,4.3,0.4,-1.1,1.4,-25.1,67.2*
O=C(Nc1ccc(NC(=O)c2cc3ccccc3o2)cc1)c1ccc2c(c1)OCCO2,2.3,6.7,-0.3,1.1,66.7*,-6.0
COc1ccccc1CNC(=O)/C=C/c1ccc(S(=O)(=O)NCc2ccco2)cc1,2.6,3.4,-3.6,0.7,21.9,10.0
O=S(=O)(NCc1cn2ccsc2n1)c1ccc(Oc2ccccc2)cc1,2.9,18.4,·,7.7,-9.2,9.5
Cc1ccc(S(=O)(=O)N(C)c2c(C)ccc(S(=O)(=O)NC(C)(C)C)c2C)cc1,1.6,-0.1,-1.6,-3.2,-4.8,98.9*
COc1ccc(-c2noc(CCCC(=O)O)n2)cc1,2.7,2.8,·,-3.1,56.1*,-5.4
